Data set [1] in a line: AUC in Sprague-Dawley rat brain at 2 mg/kg, po. Format: ADME, organism-based.
Data set [2] in a line: Oral bioavailability in beagle dog plasma at 1 mg/kg. In kind it is ADME, organism-based, Canis lupus familiaris.
Data set [3] in a line: Plasma concentration in Sprague-Dawley rat at 3 mg/kg, iv administered for 30 mins. Format: ADME, organism-based.
The target of a further data set is T1, Cytochrome P450 1A2 (Homo sapiens, UniProt P05177).
T1 sequence (P05177 whole entry): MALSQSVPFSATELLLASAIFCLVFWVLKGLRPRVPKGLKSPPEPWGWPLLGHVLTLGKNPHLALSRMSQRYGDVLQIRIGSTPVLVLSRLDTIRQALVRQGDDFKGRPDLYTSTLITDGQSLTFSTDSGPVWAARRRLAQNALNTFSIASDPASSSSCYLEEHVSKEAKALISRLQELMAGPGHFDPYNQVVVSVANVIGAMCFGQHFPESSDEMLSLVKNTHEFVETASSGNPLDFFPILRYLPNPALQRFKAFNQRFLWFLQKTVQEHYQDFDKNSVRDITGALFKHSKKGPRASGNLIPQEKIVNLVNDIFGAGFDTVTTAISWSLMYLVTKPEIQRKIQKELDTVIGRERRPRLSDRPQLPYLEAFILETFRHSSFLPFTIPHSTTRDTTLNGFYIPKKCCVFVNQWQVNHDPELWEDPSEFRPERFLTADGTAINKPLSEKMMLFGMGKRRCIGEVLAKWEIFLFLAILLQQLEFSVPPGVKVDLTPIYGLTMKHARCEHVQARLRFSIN
The data set is described as follows: Inhibition of CYP1A2 (unknown origin). Format: ADME.

The target in data set [4] is T2, Sphingosine 1-phosphate receptor 4 (Homo sapiens) (UniProt O95977).
T2 sequence (whole entry): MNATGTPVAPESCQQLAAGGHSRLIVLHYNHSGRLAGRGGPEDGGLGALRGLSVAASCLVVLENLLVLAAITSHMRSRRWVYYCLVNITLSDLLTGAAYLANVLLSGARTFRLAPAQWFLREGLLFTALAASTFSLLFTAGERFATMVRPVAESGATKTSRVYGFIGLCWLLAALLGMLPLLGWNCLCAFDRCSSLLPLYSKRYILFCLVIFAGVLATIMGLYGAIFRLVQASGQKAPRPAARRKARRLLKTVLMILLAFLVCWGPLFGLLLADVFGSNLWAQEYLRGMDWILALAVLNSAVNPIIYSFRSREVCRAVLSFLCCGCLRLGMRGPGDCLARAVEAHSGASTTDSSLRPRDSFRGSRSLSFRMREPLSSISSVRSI
The data set is described as follows: Displacement of [33P]S1P from S1P4 receptor (unknown origin) expressed in HEK cell membranes after 45 to 60 mins by scintillation counting based RLB method. The conditions noted are these: HEK293. The essentials: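 Membranes from transiently transfected HEK cells overexpressing the S1P receptor, 5-10 µg per well, in 50 mM HEPES pH 7.4, 100 mM NaCl, 10 mM MgCl2, 0.1% fatty-acid-free BSA. [33P]S1P at 50 pM; non-specific binding with 1 µM cold S1P. Final DMSO 1 or 0.5%. Incubated 45-60 min at room temperature, then filtered and counted. IC50 from non-linear fit of percent inhibition.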

The nature of data set [5]: AUC in Sprague-Dawley rat at 10 mg/kg, po qd measured on day 2 and day 14. In kind it is ADME, organism-based. The conditions noted are these: in vivo. The essentials: (§1)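 Sprague-Dawley rats of both sexes dosed orally once daily for 14 days in a tolerability study; exposure AUC measured on day 2 and day 14.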
Data set [6] can be described thus: AUC in Sprague-Dawley rat at 100 mg/kg, po qd measured on day 2 and day 14. In kind it is ADME, organism-based. The conditions noted are these: in vivo. The essentials:
as §1

Data set [7] deals with Mus musculus. Description: Anticonvulsant activity against CD1 mouse assessed as protection against pentylenetetrazole-induced seizures at 0.3 to 30 mg/kg, po qd. Format: functional, organism-based. The essentials:
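Part of a 41-assay multiplexed in vivo screening panel run at Melior Discovery. CD1 mice received 0.3, 3 and 30 mg/kg orally once daily; endpoints were compared with vehicle-treated mice.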

In data set [8] the test system is Mus musculus. Description: Increase in urination frequency in CD1 mouse at 0.3 to 30 mg/kg, po qd. Conditions: in vivo. Format: ADME, organism-based. The essentials: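 This endpoint belongs to an outsourced multiplexed panel of 41 in vivo screening assays. CD1 mice received 0.3, 3 or 30 mg/kg orally once daily, and responses were compared with vehicle-treated mice.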

Another data set deals with Rattus norvegicus. The data set is described as follows: Toxicity in Sprague-Dawley rat assessed as survival at 10 to 100 mg/kg, po qd measured on day 14. Format: organism-based. Conditions: in vivo.
Data set [9] can be described thus: Half life in cynomolgus monkey plasma at 1 mg/kg, iv. In kind it is ADME, organism-based, Macaca fascicularis.
Data set [10] can be described thus: Volume of distribution at steady state in cynomolgus monkey plasma at 1 mg/kg, iv. Format: ADME, organism-based, Macaca fascicularis. Conditions: read-out: Vdss.
A short description of data set [11]: Half life in Sprague-Dawley rat plasma at 1 mg/kg, po. In kind it is ADME, organism-based.
Data set [12] can be described thus: AUC in BALB/C mouse brain at 2 mg/kg, po. In kind it is ADME, organism-based.

Structures are written as SMILES. Calls of active or inactive are those of the source.

Broadly, the AUC is the area under the concentration-time curve, a measure of exposure. As a reminder, the bioavailability is the share of a dose that reaches the circulation, judged against a reference dose that is usually intravenous. The half-life is the time needed for the level to fall by half in the phase considered.

With `O=C(O)C1CN(Cc2ccc(OCc3ccc(Cl)c(Cl)c3)cc2)C1`, the exposure (AUC) was 3100 ng·h/mL in data set [1], 43000 ng·h/mL in [5], 670000 ng·h/mL in [6] and 1600 ng·h/mL in data set [12]. Further, the bioavailability in data set [2] worked out at 92%. For the same molecule, the concentration at 0.5 h in [3] worked out at 1840 ng/mL. Also, on Cytochrome P450 1A2, the INH is more than 20 µM. The result (in [4]; in the data set with Mus musculus [7]) was inactive. Moreover, the Activity result in the data set with Mus musculus [8] and in the data set on Rattus norvegicus was “Non-toxic” in each case. Also, the half-life in data set [9] was 3.5 h; in data set [11] it was 14 h. The Vd in data set [10] came to 0.82 L/kg.

The values above are taken from ChEMBL document CHEMBL3739276, “Discovery of A-971432, An Orally Bioavailable Selective Sphingosine-1-Phosphate Receptor 5 (S1P5) Agonist for the Potential Treatment of Neurodegenerative Disorders” (J Med Chem, 2015).
